Assay [1] addresses T1, Adenosine receptor A3 (Homo sapiens) (UniProt P0DMS8).
T1 sequence (whole entry): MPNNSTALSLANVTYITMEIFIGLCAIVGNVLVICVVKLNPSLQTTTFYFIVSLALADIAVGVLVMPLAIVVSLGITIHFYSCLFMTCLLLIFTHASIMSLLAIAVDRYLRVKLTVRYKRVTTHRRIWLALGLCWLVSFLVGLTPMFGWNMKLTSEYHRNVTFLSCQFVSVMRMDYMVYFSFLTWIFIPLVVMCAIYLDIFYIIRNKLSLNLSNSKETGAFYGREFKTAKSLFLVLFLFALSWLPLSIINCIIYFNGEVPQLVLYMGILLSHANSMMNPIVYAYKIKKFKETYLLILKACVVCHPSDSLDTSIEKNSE
The experiment in a line: Displacement of [3H]PSB11 from human adenosine A3 receptor expressed in CHO cell membranes at 1 uM after 2 hrs by beta scintillation counting analysis relative to control. Summed up: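 CHO membranes stably expressing human A3 receptor (45 μg protein) incubated with [3H]PSB11 and 1 μM compound in 50 mM Tris-HCl pH 8.0, 10 mM MgCl2, 1 mM EDTA, 0.01% CHAPS, 2 h at 25 °C; nonspecific binding with 100 μM NECA; filtration, washes without CHAPS, scintillation counting; ≥2 experiments in duplicate.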
A general note: Loss of bound radioactivity is the signal in a displacement assay; it reports binding, not function.

The target of a further assay is T2, Adenosine receptor A2b (Homo sapiens, UniProt P29275).
T2 sequence (P29275 whole entry): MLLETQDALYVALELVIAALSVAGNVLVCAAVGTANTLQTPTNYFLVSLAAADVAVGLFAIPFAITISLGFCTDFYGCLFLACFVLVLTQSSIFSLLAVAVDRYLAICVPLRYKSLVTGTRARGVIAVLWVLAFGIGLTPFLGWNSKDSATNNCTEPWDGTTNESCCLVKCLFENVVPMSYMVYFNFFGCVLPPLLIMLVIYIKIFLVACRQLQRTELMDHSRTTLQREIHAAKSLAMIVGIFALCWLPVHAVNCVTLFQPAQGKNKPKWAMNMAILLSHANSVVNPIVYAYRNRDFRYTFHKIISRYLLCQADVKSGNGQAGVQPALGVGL
The experiment in a line: Displacement of [3H]PSB603 from human adenosine A2B receptor expressed in CHO cell membranes after 2 hrs by beta scintillation counting analysis.

Assay [2] deals with T3, Adenosine receptor A1 (Homo sapiens) (UniProt P30542).
T3 sequence (whole entry): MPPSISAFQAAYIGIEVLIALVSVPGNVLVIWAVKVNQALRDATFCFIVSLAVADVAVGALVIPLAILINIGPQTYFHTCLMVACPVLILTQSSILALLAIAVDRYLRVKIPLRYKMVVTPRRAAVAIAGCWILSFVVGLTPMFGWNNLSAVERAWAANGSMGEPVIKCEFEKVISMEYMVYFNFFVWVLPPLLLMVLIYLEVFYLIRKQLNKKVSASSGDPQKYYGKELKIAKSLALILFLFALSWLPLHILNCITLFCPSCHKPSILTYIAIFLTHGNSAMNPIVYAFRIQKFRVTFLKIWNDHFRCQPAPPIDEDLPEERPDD
The experiment in a line: Ratio for displacement of [3H]DPCPX from human adenosine A1 receptor expressed in CHO cell membranes at 10 times Ki after 15 mins by dual-point competition association assay to ratio for displacement of [3H]DPCPX from human adenosine A1 receptor expressed in CHO cell membranes 10 times Ki after 120 mins by dual-point competition association assay.

Assay [3] addresses T3, Adenosine receptor A1 (Homo sapiens). The experiment in a line: Agonist activity human adenosine A1 receptor expressed in CHO cell membranes assessed as stimulation of [35S]GTPgammaS binding at 100 times Ki preincubated for 30 mins followed by radioligand addition measured after 90 mins by beta scintillation counting analysis relative to N6-cyclopentyladenosine. It counts as functional. (Binding of GTPγS marks nucleotide exchange on a G protein.)

For assay [4], the target named is Adenosine receptor A2a (Homo sapiens) (UniProt P29274). The experiment in a line: Displacement of [3H]ZM241385 from human adenosine A2A receptor expressed in HEK293 cell membranes at 1 uM after 2 hrs by beta scintillation counting analysis relative to control. A digest of the protocol: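 HEK 293 membranes stably expressing human A2A receptor (25 μg protein) incubated with [3H]ZM241385 in 50 mM Tris-HCl pH 7.4, 2 h at 25 °C; compounds at 1 μM; nonspecific binding with 100 μM CPA; GF/B filtration, ice-cold washes, scintillation counting; ≥2 experiments in duplicate.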
Chain of Adenosine receptor A2a (Homo sapiens) (P29274 whole entry): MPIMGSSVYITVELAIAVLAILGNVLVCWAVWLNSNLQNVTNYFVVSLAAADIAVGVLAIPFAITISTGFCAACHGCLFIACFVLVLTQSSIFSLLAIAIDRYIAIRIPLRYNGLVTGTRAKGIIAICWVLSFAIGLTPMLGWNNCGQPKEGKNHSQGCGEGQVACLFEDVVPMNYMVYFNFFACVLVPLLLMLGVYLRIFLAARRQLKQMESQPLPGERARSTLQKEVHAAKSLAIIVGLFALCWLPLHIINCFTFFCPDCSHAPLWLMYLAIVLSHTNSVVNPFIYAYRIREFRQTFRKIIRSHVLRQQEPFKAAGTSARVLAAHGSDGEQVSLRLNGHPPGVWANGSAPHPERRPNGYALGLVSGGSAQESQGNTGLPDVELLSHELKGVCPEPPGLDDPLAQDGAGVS

Assay [5] addresses T4, Adenosine receptor A1 (Homo sapiens, UniProt P30542).
T4 sequence (P30542 whole entry): T3 sequence (whole entry)
The experiment in a line: Displacement of [3H]DPCPX from human adenosine A1 receptor expressed in CHO cell membranes after 1 hr by beta scintillation counting analysis. A digest of the protocol: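 Membranes from CHO cells stably expressing human A1 receptor (5 μg protein) incubated with [3H]DPCPX in 25 mM Tris-HCl pH 7.4, 5 mM MgCl2, 0.1% CHAPS, 1 h at 25 °C; nonspecific binding with 100 μM CPA; GF/B filtration, three ice-cold washes, scintillation counting. Single 1 μM points from ≥2 experiments in duplicate; Ki by nonlinear regression (radioligand KD 1.6 nM), ≥3 experiments in duplicate.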

The target in assay [6] is T4, Adenosine receptor A1. The experiment in a line: Agonist activity at adenosine A1 receptor (unknown origin) expressed in CHO cells assessed as […] in intracellular cAMP level by RIA. It counts as functional, cell-based.
The target of assay [7] is T4, Adenosine receptor A1. The experiment in a line: Agonist activity at human adenosine A1 receptor expressed in HEK293 cells assessed as […] in intracellular cAMP level after 30 mins by EIA. The format is functional, cell-based. A general note: Cyclic AMP is a second messenger, typically raised through Gs and lowered through Gi signalling.

On to `N#Cc1c(N)nc(SCc2cscn2)nc1-c1ccc2c(c1)OCO2`, for which the inhibition in assay [1] turned out to be 35%; in assay [4], 31%. In addition, the Ki on Adenosine receptor A2b stood at 42 nM; at Adenosine receptor A1 [5], 9.7 nM. Further, the Ratio in assay [2] is 0.93. Moreover, in assay [3], the Emax came to 27%.

As to `N#Cc1c(N)nc(SCc2csc(-c3ccc(Cl)cc3)n2)c(C#N)c1-c1ccc(OCCO)cc1` [CAPADENOSON], in assay [2], the Ratio was found to be 1.42. Besides, the EC50 at Adenosine receptor A1 [6] was 0.1 nM.

`CCN(CC)CCN1CCN(C(=O)CCc2cccc(CSc3nc(N)c(C#N)c(-c4ccc(NC(C)=O)cc4)n3)n2)CC1`: at Adenosine receptor A1 [7], the EC50 stood at 1 nM.

As usually defined, the inhibition is the change of the read-out against control, counted positive when it falls. High values mean a response far below the control, low ones a response near the control. By Ki is commonly meant a dissociation constant, usually derived from enzyme kinetics or from competition with a known ligand. A higher Ki goes with weaker binding. As a reminder, the Emax is the size of the effect at its maximum, as opposed to the concentration needed. Broadly, the EC50 is the concentration needed to bring the measured effect to its halfway point.
